Scp1 inh: Scp-1 (human) phosphatase inhibition. Q9GZU7. Recombinant Scp1, phosphopeptide, malachite green phosphate absorbance. inhibition, % at 20 µM. 0.88% of 340,000 active. AID 493091;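 active means inhibition above about 50% at 20 µM, limit read from the data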;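 further: plate controls were DMSO wells with enzyme for no effect and wells lacking enzyme for full effect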
Target sequence (Q9GZU7 76-261 limits assumed): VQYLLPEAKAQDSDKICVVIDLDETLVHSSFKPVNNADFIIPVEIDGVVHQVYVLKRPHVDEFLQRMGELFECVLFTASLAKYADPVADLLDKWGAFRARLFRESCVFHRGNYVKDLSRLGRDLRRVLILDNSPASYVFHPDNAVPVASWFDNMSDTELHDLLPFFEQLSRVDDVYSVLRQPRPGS
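Material – SCP-1 phosphatase catalytic domain, residues 76-261 · Buffer or medium – Acidic Tris acetate buffer with magnesium and detergent · Also added – Phospho 17-mer peptide substrate · Compound – single 20 µM dose, 1% DMSO · Times – 45 min room-temperature reaction, 5 min colour, 30 min stabiliser · Technique – Phosphate-binding colour reagent, absorbance read at 630 nm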
LMPTP block: blocks human LMPTP phosphatase; P24666; recombinant LMPTP-A, OMFP fluorogenic substrate, fluorescence intensity; inhibition, % at 20 µM; 0.22% of 360,000 active;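 active means compounds that cut the enzyme signal by at least half of the control window in the single-dose screen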;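 further: plate controls were DMSO wells with enzyme plus substrate for no effect and substrate without enzyme for full effect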
Target sequence (P24666 whole entry, looked up): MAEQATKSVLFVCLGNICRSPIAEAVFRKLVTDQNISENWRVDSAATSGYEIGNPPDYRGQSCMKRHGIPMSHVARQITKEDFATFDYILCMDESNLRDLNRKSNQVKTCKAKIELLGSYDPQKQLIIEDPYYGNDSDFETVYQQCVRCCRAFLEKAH
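Assay system: LMPTP-A, protein tyrosine phosphatase of low molecular weight / Medium: pH 6.0 Bis-Tris buffer with DTT and Triton X-100 / Schedule: 50 min enzyme reaction at room temperature, protected from light / Measured by: endpoint fluorescence intensity from OMFP dephosphorylation / Read-out basis: % inhibition relative to no-enzyme and uninhibited control wells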
SUMO1-SIM PPI: SUMO1-SIM interaction modulation; P63165; SUMO1 binding to a labelled peptide, TR-FRET, 1 h; 0.33% of 360,000 active; inhibition, % at 20 µM; in the data active means inhibition above about 37%
Target sequence (P63165 whole entry, looked up): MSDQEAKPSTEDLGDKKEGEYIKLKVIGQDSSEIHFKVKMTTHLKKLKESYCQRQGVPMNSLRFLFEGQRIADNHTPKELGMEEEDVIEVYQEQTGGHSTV
STEP block: STEP (human) phosphatase inhibition; recombinant STEP, OMFP fluorogenic substrate, fluorescence; inhibition, % at 20 µM; 0.25% of 360,000 active;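 active means inhibition at 20 µM, scaled per plate between control wells, above about 37%, limit read from the data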;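 further: 0% = DMSO with enzyme and substrate and 100% = substrate only without enzyme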
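Measure: Control-normalized % inhibition with plate pattern correction | Test system: STEP phosphatase, cell-free reaction | Medium: pH 6.0 Bis-Tris with DTT and Tween 20 | Technique: Fluorescence, 480/540 nm | Times: Reaction 20 min, ambient temperature | Doses: Single compound dose of 20 µM, 1% DMSO final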
FAS-TE inh: inhibitors of human fatty acid synthase thioesterase domain | P49327 | recombinant FAS-TE, OMFH fluorogenic substrate, fluorescence endpoint | inhibition, % at 15 µM | 0.67% of 360,000 active | AID 602261;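 active means compounds whose normalised, plate-corrected inhibition of enzyme fluorescence in the single-dose primary screen is 50% or more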;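 further: 0% = DMSO with enzyme and 100% = substrate without enzyme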
FAS-TE conf: confirmation of human fatty acid synthase thioesterase inhibitors | AID 624325 | recombinant FAS-TE, OMFH fluorogenic substrate, fluorescence | 45% of 2,300 active | shares compounds with FAS-TE inh | inhibition, % at 15 µM;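 active means compounds inhibiting the enzyme by at least 50% at 15 µM in any one of the replicates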;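 further: 0% = enzyme with DMSO only and 100% = wells lacking enzyme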
* = called active by the depositor; / = not tested or not shown. A selection: hits, their analogues and other compounds. The true share with any hit is near 1.9%.

SMILES	Scp1 inh	LMPTP block	SUMO1-SIM PPI	STEP block	FAS-TE inh	FAS-TE conf
CCOC1=C2[C@@H](CN(S(=O)(=O)c3ccc(C)cc3)[C@H]2c2ccc(Cl)cc2)[C@H]2C(=O)N(c3ccccc3)C(=O)[C@H]2C1	/	1	1	-1	62*	40
CCOC(=O)C1=CCN(S(=O)(=O)c2ccccc2F)C1c1cccc(Cl)c1 (configuration not stated)	/	2	6	1	23	/
CCN(C(=O)COC(=O)c1cc([N+](=O)[O-])ccc1N1CCOCC1)c1ccccc1	-5	0	-33	-1	78*	71*
Cc1ccccc1C(=O)O/N=C(\N)c1cccc([N+](=O)[O-])c1	-4	-1	-25	2	15	/
Cc1cc([N+](=O)[O-])ccc1NC(=O)CN1C2CCC1CC(NC(=O)NC13CC4CC(CC(C4)C1)C3)C2 (configuration not stated)	-4	-1	-7	-1	51*	11
CC(=O)Nc1ccc(NC(=O)CSc2ccc(-c3cccnc3)nn2)cc1	-6	0	4	-2	-6	/
CN(C)CCOC(=O)C1(c2ccccc2)CCCC1	-4	-2	-2	-3	-8	/
COc1ccc(-c2c(NC(=O)c3ccco3)oc3ccccc3c2=O)cc1OC	-4	1	3	1	-8	/
O=[N+]([O-])c1ccc(C(O)CN2CCN(c3ccccc3)CC2)cc1 (configuration not stated)	-12	-1	-12	-3	-1	/
Cc1cc(C(=O)N/N=C/c2cc([N+](=O)[O-])ccc2O)c2ccccc2n1	-4	0	-3	-1	77*	97*
COc1ccc(-[n+]2c(C)cc(/C=C3\Sc4ccccc4N3C)cc2C)cc1	/	31	-1	4	-30	/
CCOC(=O)c1c(NC(=O)CSc2nnc(-c3ccccc3)n2CC)sc(C(C)=O)c1C	3	2	-17	7	51*	17
CCCCNC(=S)N(C)/N=C/c1ccc2c(c1)OCO2	3	2	0	-4	53*	43
O=C(NC12CC3CC(CC(C3)C1)C2)c1ccc([N+](=O)[O-])cc1	6	0	-21	-1	8	/
O=C(COc1cccc(Cl)c1)Nc1nc(-c2ccc(S(=O)(=O)N3CCOCC3)cc2)cs1	-20	2	1	2	66*	23*
CCNc1nc(-c2sc(NC(=O)C(C)(C)C)nc2C)c(-n2cc(-c3ccccc3)nn2)s1	/	2	-3	/	24	/
CN(C(=O)c1cccc(NC(=O)Cc2ccc(NC(=O)C3CCCN(S(=O)(=O)c4cccc([N+](=O)[O-])c4)C3)cc2)c1)C1CCCCC1 (configuration not stated)	-17	0	-10	-1	73*	16
Cc1ccc(C(=O)Nc2ccc3c(c2)C(=O)NC3=O)cc1	-7	-3	-5	-2	-10	/
COCCCn1c(=NC(=O)c2ccccc2)c(C#N)cc2c(=O)n3cccc(C)c3nc21	-3	3	-9	2	51*	46
CS(=O)(=O)c1ccc(S(=O)(=O)N2CCN(C(=O)C(O)c3ccccc3)CC2)cc1 (configuration not stated)	/	-2	3	/	/	/
CC(=O)Nc1cc(C(=O)O)ccc1S(=O)(=O)c1ccc(C)cc1	25	1	-1	-8	-8	/
C[C@H](CO)N1C[C@H](C)[C@H](CN(C)S(=O)(=O)c2ccc(Cl)cc2)OCc2ccccc2-c2c(n(C)c3ccccc23)C1=O	/	3	-1	-2	69*	28
O=C(Nc1nc(-c2ccc(S(=O)(=O)N3CCCC3)cc2)cs1)c1ccco1	-15	3	10	2	70*	65*
CCN1C(=O)[C@H]2[C@@H](c3ccc(-c4ccccc4)c(OC)c3)N[C@@](Cc3ccccc3)(C(=O)OC)[C@H]2C1=O	-8	4	5	-2	69*	36
Cc1ccc(C(O)c2ncc(-c3ccccc3C(F)(F)F)[nH]2)cc1F (configuration not stated)	/	0	5	-3	-1	/
SMILES	Scp1 inh	LMPTP block	SUMO1-SIM PPI	STEP block	FAS-TE inh	FAS-TE conf
O=C(O)c1ccc2c(=O)n(-c3ccc(F)cc3)c(=S)[nH]c2c1	-4	0	0	10	-6	/
CC(C)(C)c1ccc(OCCC(=O)OCC(=O)NC2CCCCC2)cc1	-6	1	7	2	57*	55*
CC(NC(=O)c1noc2c1CCCC2)c1ccccc1 (configuration not stated)	-4	-1	-1	-5	-3	/
CC(C)Cn1c(N)c(C(=O)COC(=O)c2ccc(O)cc2O)c(=O)n(C)c1=O	-6	1	7	1	0	/
Cc1cc2cc(CN(Cc3cccs3)C(c3nnnn3C(C)(C)C)C(C)C)c3nnnn3c2cc1C (configuration not stated)	-7	2	-1	9	52*	6
CC(C)Cn1c(N)c(C(=O)COC(=O)c2cc3ccccc3cc2O)c(=O)n(C)c1=O	-4	1	1	-1	82*	2
COc1ccc(-c2nc(C#N)c(N3CCCCCC3)o2)cc1OC	-13	2	-2	2	16	/
O=[N+]([O-])c1ccc(CN2CC(N3CCC(Cc4ccccc4)CC3)CS2(=O)=O)cc1 (configuration not stated)	/	2	-18	1	51*	57*
COc1ccc(C(=O)Nn2c(SCC(=O)c3ccccc3)nc3ccccc3c2=O)cc1	-16	0	34	0	-4	/
CCOC(=O)[C@@H]1[C@H]2COc3ccc(Br)cc3[C@H]2N2C(=O)N(c3ccc(C)cc3)C(=O)[C@]12C	-14	2	5	0	60*	26
O=C(O)Cc1ccccc1C(=O)O	-3	-2	4	-4	-7	/
CC(CCc1ccco1)NC(=O)c1cccc2c1C(=O)N(C1CCCCC1)C2 (configuration not stated)	-8	1	2	4	63*	9
O=S(=O)(c1ccc(Cl)cc1)N1CCN=C1SCc1cccc(Cl)c1	7	4	0	-2	51*	14
CCOCCCn1c(=NC(=O)c2cccs2)c(C#N)cc2c(=O)n3cccc(C)c3nc21	-27	2	-21	-1	55*	10
C[C@H](CO)N1C[C@H](C)[C@@H](CN(C)C)Oc2c(NC(=O)c3ccncc3)cccc2C1=O	6	-1	10	-2	-4	/
